From ChEMBL document CHEMBL1126018, “Syntheses and 5-HT2 antagonist activity of bicyclic 1,2,4-triazol-3(2H)-one and 1,3,5-triazine-2,4(3H)-dione derivatives” (J Med Chem, 1992)

What was measured:
Mus musculus [1] = experiment: The inhibition of compound was measured for 5 min in head twitches of mice induced by 5-HTP(100 mg/kg, ip) at the dose of 3 mg/kg; format: functional
Summary of the method: (§1)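 Mice received drug orally 1 h before 5-HTP (100 mg/kg ip). Head twitches were counted for 5 or 8 min, starting 30 min after 5-HTP. Results are % inhibition versus controls (n = 6), with n = 4 per treated dose.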

Mus musculus [2] = experiment: The inhibition of compound was measured for 5 min in head twitches of mice induced by 5-HTP(100 mg/kg, ip) at the dose of 10 mg/kg; format: functional; summary of the method: as §1
Mus musculus [3] = experiment: The inhibition of compound was measured for 5 min in head twitches of mice induced by 5-HTP(100 mg/kg, ip) at the dose of 1 mg/kg; format: functional; summary of the method: as §1
[4] = target: T1, Adrenergic receptor alpha-1 (Rattus norvegicus, UniProt P15823+P23944+P43140); experiment: In vitro antagonistic activity tested against the contraction induced by phenylephrine through Alpha-1 adrenergic receptor in rat thoracic aortic strips; format: functional
T1 sequence (P15823 whole entry): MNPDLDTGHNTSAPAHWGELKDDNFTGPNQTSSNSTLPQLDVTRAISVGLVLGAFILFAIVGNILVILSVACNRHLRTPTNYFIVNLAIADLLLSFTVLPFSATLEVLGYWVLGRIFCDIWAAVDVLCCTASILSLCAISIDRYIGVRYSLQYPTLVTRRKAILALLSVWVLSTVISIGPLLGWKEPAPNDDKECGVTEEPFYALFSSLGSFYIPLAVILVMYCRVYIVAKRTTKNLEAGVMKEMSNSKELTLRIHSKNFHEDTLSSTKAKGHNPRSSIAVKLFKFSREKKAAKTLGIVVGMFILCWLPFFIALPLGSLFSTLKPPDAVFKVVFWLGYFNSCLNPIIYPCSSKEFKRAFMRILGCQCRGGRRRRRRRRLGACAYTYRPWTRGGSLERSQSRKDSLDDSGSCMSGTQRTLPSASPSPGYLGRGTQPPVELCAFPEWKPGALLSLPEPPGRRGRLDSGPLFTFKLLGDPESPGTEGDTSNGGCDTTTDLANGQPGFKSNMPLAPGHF
T1 sequence (P23944 whole entry): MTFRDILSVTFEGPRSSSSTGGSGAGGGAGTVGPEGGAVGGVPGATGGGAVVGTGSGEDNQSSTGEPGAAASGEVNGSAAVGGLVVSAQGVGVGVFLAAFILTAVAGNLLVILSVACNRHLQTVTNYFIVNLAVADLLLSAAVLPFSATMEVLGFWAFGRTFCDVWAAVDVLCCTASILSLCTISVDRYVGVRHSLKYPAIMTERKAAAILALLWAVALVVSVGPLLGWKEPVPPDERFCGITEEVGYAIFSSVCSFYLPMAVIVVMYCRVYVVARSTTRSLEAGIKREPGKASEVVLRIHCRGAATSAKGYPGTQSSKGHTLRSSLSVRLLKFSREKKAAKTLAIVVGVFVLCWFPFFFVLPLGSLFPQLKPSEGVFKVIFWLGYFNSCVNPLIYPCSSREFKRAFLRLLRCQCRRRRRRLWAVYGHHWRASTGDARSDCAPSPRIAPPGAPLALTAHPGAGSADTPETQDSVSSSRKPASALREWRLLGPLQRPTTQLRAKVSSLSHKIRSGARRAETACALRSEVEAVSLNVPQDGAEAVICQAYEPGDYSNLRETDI
T1 sequence (P43140 whole entry): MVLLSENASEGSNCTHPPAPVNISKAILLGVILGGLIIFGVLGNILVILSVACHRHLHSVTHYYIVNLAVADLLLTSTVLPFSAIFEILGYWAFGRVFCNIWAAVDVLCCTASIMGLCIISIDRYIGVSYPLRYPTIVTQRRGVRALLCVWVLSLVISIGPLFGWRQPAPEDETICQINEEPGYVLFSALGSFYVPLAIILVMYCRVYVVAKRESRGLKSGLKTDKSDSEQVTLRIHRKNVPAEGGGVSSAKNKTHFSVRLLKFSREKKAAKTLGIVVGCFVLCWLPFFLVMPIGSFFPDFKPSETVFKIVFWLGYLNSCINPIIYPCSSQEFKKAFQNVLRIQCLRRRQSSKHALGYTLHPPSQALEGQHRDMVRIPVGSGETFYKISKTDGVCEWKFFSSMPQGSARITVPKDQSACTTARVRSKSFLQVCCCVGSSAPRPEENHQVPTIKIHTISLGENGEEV
Summary of the method: (§2)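 Rat thoracic aortic strips, isometric tension; equilibrated 120 min, primed with 60 mM KCl. Cumulative phenylephrine (0.01-10 μM) curve, wash, 1 h later second cumulative curve with test drug present. pA2 from the concentration-response curves where blockade is competitive (otherwise noncompetitive); single determination.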

[5] = target: T2, Adrenergic receptor alpha-1 (Rattus norvegicus) (UniProt P15823+P23944+P43140); experiment: In vivo inhibitory activity in rats against elevation of blood pressure caused by phenylephrine (30 ug/kg, iv) through Alpha-1 adrenergic receptor, after 1 hr oral administration at dose of 10 mg/kg; format: functional, organism-based; parameters: dose 10 mg/kg
Summary of the method: (§3)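 Male SD rats under urethane (1 g/kg ip) and alpha-chloralose (80 mg/kg ip). Blood pressure recorded via carotid catheter and transducer, iv dosing via venous catheter. After oral drug or vehicle, phenylephrine 30 μg/kg iv. The pressor rise was expressed as % inhibition, mean ± SEM.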

[6] = target: T3, Serotonin 2 (5-HT2) receptor (Rattus norvegicus) (UniProt P30994+P08909+P14842); experiment: (§4) In vitro antagonistic activity against the contraction induced by 5-HT through 5-hydroxytryptamine 2 receptor in rat thoracic aortic strips; format: functional; conditions: concentration not given here
T3 sequence (P08909 whole entry, looked up): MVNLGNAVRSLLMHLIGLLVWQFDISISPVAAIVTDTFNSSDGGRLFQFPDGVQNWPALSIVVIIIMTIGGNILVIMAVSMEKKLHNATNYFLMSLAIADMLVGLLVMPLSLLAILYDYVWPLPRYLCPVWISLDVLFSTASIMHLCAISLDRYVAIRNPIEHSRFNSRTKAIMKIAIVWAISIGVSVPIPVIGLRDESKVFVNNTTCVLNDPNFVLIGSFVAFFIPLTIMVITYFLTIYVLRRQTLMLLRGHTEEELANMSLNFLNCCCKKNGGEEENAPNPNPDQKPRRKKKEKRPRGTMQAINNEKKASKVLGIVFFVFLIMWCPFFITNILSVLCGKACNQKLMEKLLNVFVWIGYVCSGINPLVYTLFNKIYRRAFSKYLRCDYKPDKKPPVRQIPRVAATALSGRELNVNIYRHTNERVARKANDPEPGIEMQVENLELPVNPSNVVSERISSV
T3 sequence (P14842 whole entry, looked up): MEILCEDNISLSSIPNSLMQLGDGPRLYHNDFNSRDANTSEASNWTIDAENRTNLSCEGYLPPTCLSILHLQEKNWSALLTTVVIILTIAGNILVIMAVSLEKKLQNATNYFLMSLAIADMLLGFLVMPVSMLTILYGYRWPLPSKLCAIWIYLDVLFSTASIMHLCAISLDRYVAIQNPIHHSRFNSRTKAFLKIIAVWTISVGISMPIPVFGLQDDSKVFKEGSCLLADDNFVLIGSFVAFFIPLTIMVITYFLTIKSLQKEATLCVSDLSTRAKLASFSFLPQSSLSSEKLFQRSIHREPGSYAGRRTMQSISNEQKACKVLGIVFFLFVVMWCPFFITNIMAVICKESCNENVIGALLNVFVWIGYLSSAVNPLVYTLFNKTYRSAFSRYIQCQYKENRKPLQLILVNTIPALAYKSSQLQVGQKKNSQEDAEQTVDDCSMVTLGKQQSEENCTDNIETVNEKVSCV
T3 sequence (P30994 whole entry, looked up): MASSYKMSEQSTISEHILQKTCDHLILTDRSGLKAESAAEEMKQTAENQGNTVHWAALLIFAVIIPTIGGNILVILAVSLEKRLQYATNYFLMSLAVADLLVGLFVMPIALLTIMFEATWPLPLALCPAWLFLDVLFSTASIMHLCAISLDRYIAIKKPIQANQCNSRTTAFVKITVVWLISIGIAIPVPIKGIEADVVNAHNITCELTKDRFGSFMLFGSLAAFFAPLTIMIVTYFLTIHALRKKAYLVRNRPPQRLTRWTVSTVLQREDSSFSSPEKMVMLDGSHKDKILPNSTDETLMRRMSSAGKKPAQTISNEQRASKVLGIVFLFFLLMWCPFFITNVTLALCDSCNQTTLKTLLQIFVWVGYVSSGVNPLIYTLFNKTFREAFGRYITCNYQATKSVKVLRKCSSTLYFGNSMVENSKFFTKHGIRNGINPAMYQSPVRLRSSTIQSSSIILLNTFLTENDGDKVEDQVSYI
Summary of the method: (§5)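 Rat thoracic aortic strips, isometric tension; equilibrated 120 min, primed with 60 mM KCl. Cumulative 5-HT (0.1-100 μM) curve, wash, 1 h later second cumulative 5-HT curve with test drug present. pA2 from the concentration-response curves where blockade is competitive (otherwise noncompetitive); single determination.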

[7] = target: T1, Adrenergic receptor alpha-1; experiment: In vitro antagonistic activity against the contraction induced by phenylephrine through alpha-1 receptor in rat thoracic aortic strips; format: functional; summary of the method: as §2
[8] = target: T2, Adrenergic receptor alpha-1 (Rattus norvegicus); experiment: In vivo inhibitory activity in rats against elevation of blood pressure caused by phenylephrine (30 ug/kg, iv) through Alpha-1 adrenergic receptor after 1 hr of oral administration at the dose of 10 mg/kg; format: functional, organism-based; parameters: dose 10 mg/kg; summary of the method: as §3
Mus musculus [9] = experiment: The inhibition of compound was measured for 5 min in head twitches of mice induced by 5-HTP(100 mg/kg, ip) at the dose of 30 mg/kg; format: functional; summary of the method: as §1
[10] = target: T3, Serotonin 2 (5-HT2) receptor (Rattus norvegicus); experiment: In vivo inhibitory activity of 10 mg/kg compound in rats against elevation of BP caused by 5-HT (300 ug/kg, iv) through 5-hydroxytryptamine 2 receptor 3h after oral administration; format: functional, organism-based; parameters: dose 10 mg/kg
Summary of the method: (§6)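 Male SD rats anesthetized with urethane (1 g/kg ip) plus alpha-chloralose (80 mg/kg ip). Carotid arterial catheter to a pressure transducer, venous catheter for injection. After oral drug or vehicle, 5-HT 300 μg/kg iv. The pressor phase following the brief hypotensive phase was measured and expressed as % inhibition, mean ± SEM.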

[11] = target: T3, Serotonin 2 (5-HT2) receptor (Rattus norvegicus); experiment: In vivo inhibitory activity of 3 mg/kg compound in rats against elevation of BP caused by 5-HT (300 ug/kg, iv) through 5-hydroxytryptamine 2 receptor 3h after oral administration; format: functional, organism-based; parameters: dose 3 mg/kg; summary of the method: as §6
[12] = target: T3, Serotonin 2 (5-HT2) receptor (Rattus norvegicus); experiment: In vivo inhibitory activity of 3 mg/kg compound in rats against elevation of BP caused by 5-HT (300 ug/kg, iv) through 5-hydroxytryptamine 2 receptor 1 hr after oral administration; format: functional, organism-based; parameters: dose 3 mg/kg; summary of the method: as §6
[13] = tested on: Serotonin 2 (5-HT2) receptor (Rattus norvegicus); experiment: In vivo inhibitory activity in rats against elevation of blood pressure caused by 5-HT (300 ug/kg, iv) through 5-HT2 receptor after 3h of oral administration at the dose of 3 mg/kg
[14] = target: T4, Serotonin 2 (5-HT2) receptor (Rattus norvegicus, UniProt P30994+P08909+P14842); experiment: In vitro antagonistic activity tested against the contraction induced by 5-HT through 5-hydroxytryptamine 2 receptor in rat thoracic aortic strips; format: functional
[15] = target: T2, Adrenergic receptor alpha-1 (Rattus norvegicus); experiment: In vitro antagonistic activity against the contraction induced by phenylephrine through Alpha-1 adrenergic receptor in rat thoracic aortic strips; format: functional; conditions: concentration not given here; summary of the method: as §2
[16] = target: T2, Adrenergic receptor alpha-1 (Rattus norvegicus); experiment: In vivo inhibitory activity in rats against elevation of blood pressure caused by phenylephrine (30 ug/kg, iv) through alpha-1 receptor after 3h of oral administration at the dose of 10 mg/kg; format: functional, organism-based; parameters: dose 10 mg/kg; summary of the method: as §3
[17] = target: T2, Adrenergic receptor alpha-1 (Rattus norvegicus); experiment: In vivo inhibitory activity in rats against elevation of blood pressure caused by phenylephrine (30 ug/kg, iv) through alpha-1 receptor after 1 hr of oral administration at the dose of 10 mg/kg; format: functional, organism-based; parameters: dose 10 mg/kg; summary of the method: as §3
Mus musculus [18] = experiment: The inhibition of compound was measured for 8 min in head twitches of mice induced by 5-HTP(100 mg/kg, ip) at the dose of 0.1 mg/kg; format: functional; summary of the method: as §1
Mus musculus [19] = experiment: The inhibition of compound was measured for 8 min in head twitches of mice induced by 5-HTP(100 mg/kg, ip) at the dose of 0.3 mg/kg; format: functional; summary of the method: as §1
Mus musculus [20] = experiment: The inhibition of compound was measured for 8 min in head twitches of mice induced by 5-HTP(100 mg/kg, ip) at the dose of 1 mg/kg; format: functional; summary of the method: as §1
[21] = target: T4, Serotonin 2 (5-HT2) receptor; experiment: as §4; format: functional; summary of the method: as §5
[22] = target: T3, Serotonin 2 (5-HT2) receptor (Rattus norvegicus); experiment: In vivo inhibitory activity of 10 mg/kg compound in rats against elevation of BP caused by 5-HT (300 ug/kg, iv) through 5-hydroxytryptamine 2 receptor 1 hr after oral administration; format: functional, organism-based; parameters: dose 10 mg/kg; summary of the method: as §6
[23] = target: T4, Serotonin 2 (5-HT2) receptor; experiment: In vitro antagonistic activity against the contraction induced by 5-HT through 5-HT2 receptor in rat thoracic aortic strips; format: functional; summary of the method: as §5
[24] = target: T3, Serotonin 2 (5-HT2) receptor (Rattus norvegicus); experiment: In vitro antagonistic activity against the contraction induced by 5-HT through 5-hydroxytryptamine 2 receptor in rat thoracic aortic strips; NC=non competitive antagonism; format: functional; conditions: filed as antagonist; summary of the method: as §5
[25] = target: T2, Adrenergic receptor alpha-1 (Rattus norvegicus); experiment: In vitro antagonistic activity against the contraction induced by phenylephrine through Alpha-1 adrenergic receptor in rat thoracic aortic strips; NC = non-competitive inhibition; format: functional; summary of the method: as §2

| SMILES | inhibition in vivo at 3 mg/kg (Mus musculus [1]) [%] | inhibition in vivo at 10 mg/kg (Mus musculus [2]) [%] | pA2 [4] | inhibition [5] [%] | inhibition [10] [%] | inhibition [11] [%] | inhibition [12] [%] | further results |
| --- | --- | --- | --- | --- | --- | --- | --- | --- |
| Cc1nc2sccn2c(=O)c1CCN1CCC(=C(c2ccc(F)cc2)c2ccc(F)cc2)CC1 [RITANSERIN] | 95 | 100 | 7.5 | 7 | – | – | – | inhibition in vivo at 1 mg/kg (Mus musculus [3]): 80% |
| O=c1n(CCN2CCC(=C(c3ccc(F)cc3)c3ccc(F)cc3)CC2)nc2n1CCCC2 | 13 | 55 | – | – | 87 | 78 | 76 | inhibition [6]: 96%; pA2 [7]: 7; inhibition [8]: 14%; inhibition in vivo at 30 mg/kg (Mus musculus [9]): 85%; inhibition [13]: 11%; pA2 [14]: 8.6; inhibition [15]: 14%; inhibition [16]: 4% |
| O=C(c1ccc(F)cc1)C1CCN(CCn2c(=O)nc3n(c2=O)CCCC3)CC1 | 67 | 80 | 6.9 | 33 | 90 | 83 | 93 | inhibition [6]: 93%; inhibition [17]: 33%; inhibition in vivo at 0.1 mg/kg (Mus musculus [18]): 49%; inhibition in vivo at 0.3 mg/kg (Mus musculus [19]): 59%; pA2 [14]: 8.1; inhibition in vivo at 1 mg/kg (Mus musculus [20]): 81% |
| O=C(c1ccc(F)cc1)C1CCN(CCn2c(=O)[nH]c3ccccc3c2=O)CC1 [KETANSERIN] | 92 | 100 | 7.8 | 91 | 100 | 84 | 96 | inhibition [17]: 91%; inhibition in vivo at 0.1 mg/kg (Mus musculus [18]): 49%; inhibition in vivo at 0.3 mg/kg (Mus musculus [19]): 88%; inhibition in vivo at 1 mg/kg (Mus musculus [20]): 93% |
| O=C(c1ccc(Cl)cc1)C1CCN(CCn2nc3n(c2=O)CCCC3)CC1 | – | – | 7.2 | 16 | – | – | – | pA2 [21]: 7.2; inhibition [22]: 83% |
| O=c1n(CCN2CCC(=C(c3ccc(F)cc3)c3ccc(F)cc3)CC2)nc2ccccn12 | – | – | 6.6 | 6 | – | – | – | inhibition [22]: 58%; pA2 [23]: 7 |
| O=C(c1ccc(F)cc1)C1CCN(CCn2nc3n(c2=O)CCCCC3)CC1 | – | – | – | – | – | – | – | pA2 [24]: Non-competitive antagonist; pA2 [25]: Non-competitive inhibition |
